# pKi: −log10 of the molar value. “And” between values parts separate entries of the source, which are not always exact repeats. Equal entries are not always repeated.
# What was measured:
# [1] = molecular target: T1, Angiotensin-converting enzyme (Oryctolagus cuniculus, UniProt P12822); test: Inhibitory activity against rabbit lung angiotensin-1 converting enzyme
# T1 sequence (P12822 whole entry): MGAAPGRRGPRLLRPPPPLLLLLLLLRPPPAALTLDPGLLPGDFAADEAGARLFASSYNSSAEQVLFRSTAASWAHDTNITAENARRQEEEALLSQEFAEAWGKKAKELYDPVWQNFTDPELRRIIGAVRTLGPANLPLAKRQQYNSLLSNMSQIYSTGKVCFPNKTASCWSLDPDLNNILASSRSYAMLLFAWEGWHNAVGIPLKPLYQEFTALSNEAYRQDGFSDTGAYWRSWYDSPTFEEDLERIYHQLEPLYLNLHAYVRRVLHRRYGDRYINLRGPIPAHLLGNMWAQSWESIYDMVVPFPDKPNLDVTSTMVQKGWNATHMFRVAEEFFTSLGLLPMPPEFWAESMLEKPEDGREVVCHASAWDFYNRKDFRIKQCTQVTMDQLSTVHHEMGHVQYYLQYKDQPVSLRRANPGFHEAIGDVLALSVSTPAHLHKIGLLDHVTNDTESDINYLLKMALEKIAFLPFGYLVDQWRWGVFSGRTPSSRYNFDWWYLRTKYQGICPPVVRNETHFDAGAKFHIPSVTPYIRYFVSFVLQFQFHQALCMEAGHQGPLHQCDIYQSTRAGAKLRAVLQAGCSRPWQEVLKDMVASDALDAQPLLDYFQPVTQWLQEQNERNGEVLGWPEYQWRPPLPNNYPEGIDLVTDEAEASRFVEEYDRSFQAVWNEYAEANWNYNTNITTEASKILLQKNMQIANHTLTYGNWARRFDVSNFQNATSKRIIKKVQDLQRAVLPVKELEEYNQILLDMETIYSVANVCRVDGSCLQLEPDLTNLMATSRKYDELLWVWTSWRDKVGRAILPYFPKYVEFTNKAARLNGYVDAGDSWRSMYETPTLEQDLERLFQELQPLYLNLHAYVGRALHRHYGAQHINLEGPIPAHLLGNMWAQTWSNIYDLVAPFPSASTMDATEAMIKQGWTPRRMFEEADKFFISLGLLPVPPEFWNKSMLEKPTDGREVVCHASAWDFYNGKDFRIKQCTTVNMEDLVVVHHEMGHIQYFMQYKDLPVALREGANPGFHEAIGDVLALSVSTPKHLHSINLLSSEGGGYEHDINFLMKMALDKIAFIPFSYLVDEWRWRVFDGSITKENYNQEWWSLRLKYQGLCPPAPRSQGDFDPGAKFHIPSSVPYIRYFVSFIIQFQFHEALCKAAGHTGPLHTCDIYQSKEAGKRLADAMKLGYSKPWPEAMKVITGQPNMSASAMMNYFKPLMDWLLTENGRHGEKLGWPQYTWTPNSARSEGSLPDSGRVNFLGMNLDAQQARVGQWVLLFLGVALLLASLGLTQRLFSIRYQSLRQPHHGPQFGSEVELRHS
# Rattus norvegicus [2] = test: % Inhibition of angiotensin-I induced pressor response in normotensive rats after intravenous dosing of 0.5 umol/kg; format: functional
# Outline: (§1)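 Conscious, unrestrained male Sprague–Dawley rats (225–275 g) with indwelling aortic and vena caval catheters, allowed at least 2 weeks of recovery. Aortic pressure recorded directly. Baseline pressor responses to AI (310 ng/kg iv) and AII (100 ng/kg iv) were taken first. Compound was given iv in 0.1 mL water or 5% NaHCO3, and responses were followed for up to 70 min. Maximum % inhibition is the mean of four animals per dose.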
# Rattus norvegicus [3] = test: (§2) % Inhibition of angiotensin-I induced pressor response in normotensive rats after peroral dosing of 15 umol/kg; format: functional; conditions: po
# Outline: (§3)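 Conscious, unrestrained catheterized male Sprague–Dawley rats (225–275 g) had direct aortic pressure recording. Baseline pressor responses were taken to AI (310 ng/kg iv) and AII (100 ng/kg iv). Compound was given orally in water, 5% NaHCO3 or 1% agar suspension. AI and AII responses were then tracked up to 280 min. Maximum % inhibition is the mean response of four animals per dose.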
# [4] = molecular target: T2, Angiotensin-converting enzyme (Rattus norvegicus) (UniProt P47820); test: In vitro inhibition of rat Angiotensin I converting enzyme
# T2 sequence (whole entry): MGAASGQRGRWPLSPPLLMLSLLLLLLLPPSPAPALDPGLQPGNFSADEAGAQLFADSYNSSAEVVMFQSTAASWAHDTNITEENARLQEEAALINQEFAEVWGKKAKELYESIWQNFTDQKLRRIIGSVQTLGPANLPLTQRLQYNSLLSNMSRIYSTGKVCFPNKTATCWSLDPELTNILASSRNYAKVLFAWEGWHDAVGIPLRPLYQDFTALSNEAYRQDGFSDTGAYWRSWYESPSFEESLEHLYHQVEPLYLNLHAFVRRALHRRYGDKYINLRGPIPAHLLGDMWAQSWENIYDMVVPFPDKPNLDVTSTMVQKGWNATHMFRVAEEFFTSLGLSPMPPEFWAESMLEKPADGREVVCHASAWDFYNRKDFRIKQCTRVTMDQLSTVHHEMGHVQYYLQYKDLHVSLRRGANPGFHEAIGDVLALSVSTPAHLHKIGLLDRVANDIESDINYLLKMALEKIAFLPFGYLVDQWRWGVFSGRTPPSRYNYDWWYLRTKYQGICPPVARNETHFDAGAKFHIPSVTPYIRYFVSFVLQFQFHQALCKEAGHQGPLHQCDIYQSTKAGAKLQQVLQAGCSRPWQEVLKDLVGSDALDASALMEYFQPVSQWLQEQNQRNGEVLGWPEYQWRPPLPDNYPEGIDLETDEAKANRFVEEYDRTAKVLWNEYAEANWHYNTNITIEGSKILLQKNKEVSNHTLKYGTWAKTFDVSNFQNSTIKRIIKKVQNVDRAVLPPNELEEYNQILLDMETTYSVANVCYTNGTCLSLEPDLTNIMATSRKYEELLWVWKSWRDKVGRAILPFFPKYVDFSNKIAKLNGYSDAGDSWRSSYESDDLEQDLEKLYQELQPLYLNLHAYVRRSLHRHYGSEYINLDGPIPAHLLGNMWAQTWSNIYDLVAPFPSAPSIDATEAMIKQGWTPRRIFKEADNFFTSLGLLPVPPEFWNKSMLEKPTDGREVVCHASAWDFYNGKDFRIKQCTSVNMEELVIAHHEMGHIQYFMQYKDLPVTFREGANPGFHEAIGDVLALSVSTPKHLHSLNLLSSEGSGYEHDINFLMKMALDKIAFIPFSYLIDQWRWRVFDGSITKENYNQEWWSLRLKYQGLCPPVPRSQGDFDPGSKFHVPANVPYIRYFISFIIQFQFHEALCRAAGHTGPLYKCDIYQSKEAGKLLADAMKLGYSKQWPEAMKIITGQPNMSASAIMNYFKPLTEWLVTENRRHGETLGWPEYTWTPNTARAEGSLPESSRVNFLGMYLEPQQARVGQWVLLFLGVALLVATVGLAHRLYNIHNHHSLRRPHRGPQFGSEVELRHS
# Rattus norvegicus [5] = test: % Inhibition of angiotensin-I induced pressor response in normotensive rats after peroral dosing of 150 umol/kg; format: functional; conditions: po; outline: as §3
# Rattus norvegicus [6] = test: (§4) % Inhibition of angiotensin-I induced pressor response in normotensive rats after intravenous dosing of 5 umol/kg; format: functional; outline: as §1
# Rattus norvegicus [7] = test: % Inhibition of angiotensin-I induced pressor response in normotensive rats after intravenous dosing of 1.5 umol/kg; format: functional; outline: as §1
# Rattus norvegicus [8] = test: % Inhibition of angiotensin-I induced pressor response in normotensive rats after peroral dosing of 50 umol/kg; format: functional; conditions: po; outline: as §3
# Rattus norvegicus [9] = test: (§5) % Inhibition of angiotensin-I induced pressor response in normotensive rats after intravenous dosing of 0.05 umol/kg; format: functional
# Outline: (§6)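 Male Sprague–Dawley rats (225–275 g) fitted with indwelling abdominal aorta and vena cava catheters, recovered at least 2 weeks, then tested conscious and unrestrained. Aortic pressure was recorded directly. Pressor responses to AI (310 ng/kg iv) and AII (100 ng/kg iv) were taken before dosing. Compound was given iv in water or 5% NaHCO3, and responses were followed up to 70 min. Maximum % inhibition is the mean of four animals per dose.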
# Rattus norvegicus [10] = test: as §2; format: functional; conditions: po; remark: listed apart in the source
# Outline: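 Catheterized conscious male Sprague–Dawley rats (225–275 g). Baseline pressor responses to AI (310 ng/kg iv) and AII (100 ng/kg iv) were taken. Compound was given orally in 0.75 mL water, 5% NaHCO3 or 1% agar suspension, and AI/AII responses were followed for up to 280 min. Maximum % inhibition is the mean of four animals per dose.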
# Rattus norvegicus [11] = test: % Inhibition of angiotensin-I induced pressor response in normotensive rats after peroral dosing of 5 umol/kg; format: functional; conditions: po; outline: as §3
# Rattus norvegicus [12] = test: % Inhibition of angiotensin-I induced pressor response in normotensive rats after intravenous dosing of 0.15 umol/kg; format: functional; outline: as §1
# Rattus norvegicus [13] = test: % Inhibition of angiotensin-I induced pressor response in normotensive rats after peroral dosing of 0.5 umol/kg; format: functional; conditions: po; outline: as §3
# Rattus norvegicus [14] = test: % Inhibition of angiotensin-I induced pressor response in normotensive rats after peroral dosing of 1.5 umol/kg; format: functional; conditions: po; outline: as §3
# Rattus norvegicus [15] = test: as §4; format: functional; outline: as §6; remark: listed apart in the source
# Rattus norvegicus [16] = test: % Inhibition of angiotensin-I induced pressor response in normotensive rats after intravenous dosing of 0.015 umol/kg; format: functional; outline: as §6
# Rattus norvegicus [17] = test: as §5; format: functional; outline: as §1; remark: listed apart in the source
# Rattus norvegicus [18] = test: % Inhibition of angiotensin-I induced pressor response in normotensive rats after peroral dosing of 0.15 umol/kg; format: functional; conditions: po; outline: as §3
SMILES,pKi [1],inhibition in vivo at 0.5 µmol/kg (Rattus norvegicus [2]),inhibition in vivo at 15 µmol/kg (Rattus norvegicus [3]),T50 [4],inhibition in vivo at 150 µmol/kg (Rattus norvegicus [5]),inhibition in vivo at 5 µmol/kg (Rattus norvegicus [6]),inhibition in vivo at 1.5 µmol/kg (Rattus norvegicus [7]),inhibition in vivo at 50 µmol/kg (Rattus norvegicus [8]),inhibition in vivo at 0.05 µmol/kg (Rattus norvegicus [9]),inhibition in vivo at 15 µmol/kg (Rattus norvegicus [10]),inhibition in vivo at 5 µmol/kg (Rattus norvegicus [11]),inhibition in vivo at 0.15 µmol/kg (Rattus norvegicus [12]),inhibition in vivo at 0.5 µmol/kg (Rattus norvegicus [13]),inhibition in vivo at 1.5 µmol/kg (Rattus norvegicus [14]),inhibition in vivo at 5 µmol/kg (Rattus norvegicus [15]),inhibition in vivo at 0.015 µmol/kg (Rattus norvegicus [16]),inhibition in vivo at 0.05 µmol/kg (Rattus norvegicus [17]),inhibition in vivo at 0.15 µmol/kg (Rattus norvegicus [18])
O=C(O)[C@@H]1CCCN1C(=O)CP(=O)(O)CCCCc1ccccc1,7.82,56%,13%,180 nM,75%,92%,86%,47%,–,–,–,–,–,–,–,–,–,–
O=C(O)[C@@H]1C[C@@H](C2CCCCC2)CN1C(=O)CP(=O)(O)CCCCc1ccccc1 [FOSINOPRILAT],8.82,87%,–,11 nM and 4 nM,–,–,–,–,21%,71%,28%,68%,–,–,–,–,–,–
C[C@H](CS)C(=O)N1CCC[C@H]1C(=O)O [CAPTOPRIL],–,87%,78%,–,–,–,91%,93%,18%,–,79%,66%,42%,61%,93%,–,–,–
CO[C@@H]1C[C@@H](C(=O)O)N(C(=O)CP(=O)(O)CCCCc2ccccc2)C1,–,73%,–,100 nM,–,–,–,–,–,–,–,–,–,–,–,23%,33%,–
CCOC(=O)[C@H](CCc1ccccc1)N[C@@H](C)C(=O)N1CC2(C[C@H]1C(=O)O)SCCS2,–,–,–,–,–,–,–,–,–,–,–,–,41%,87%,–,–,–,15%

# — ChEMBL document CHEMBL1124128, “Angiotensin-converting enzyme inhibitors. Mercaptan, carboxyalkyl dipeptide, and phosphinic acid inhibitors incorporating 4-substituted prolines” (J Med Chem, 1988)
